Results from PMC9307089 (Journal of medicinal chemistry, 2021).
pIC50: −log10 of the molar value. Like-named read-outs stand apart in the source and are kept apart here. Numbered stars: 1 amine (or outer) side, 2 acyl side, 3 side chain; on linkers, the order of the positions; unused ones are H or OH. Square brackets hold non-standard residues; d marks the D form. Peptide text beside a SMILES is read from it. X1 = N=C(N)NCCC[C@H](N[*:1])C(=O)c1nc2ccc(C(=O)[*:2])cc2s1

Columns and labels:
[1] = Mouse plasma protein binding; type: in vitro ADME
[2] = Mouse pharmacokinetics, IP dosing; conditions: for duration of compound exposure (detectable compound) in plasma: monitored for 24 h
[3] = Tolerability in mice, daily IP for 7 days; type: in vivo
matriptase = target: T1, matriptase (Homo sapiens, UniProt Q9Y5Y6); assay: Proteolytic processing of recombinant pro-HGF by matriptase; type: biochemical; conditions: pro-HGF 10 ng, matriptase 1 nM, one hour
T1 sequence (Q9Y5Y6 1-855): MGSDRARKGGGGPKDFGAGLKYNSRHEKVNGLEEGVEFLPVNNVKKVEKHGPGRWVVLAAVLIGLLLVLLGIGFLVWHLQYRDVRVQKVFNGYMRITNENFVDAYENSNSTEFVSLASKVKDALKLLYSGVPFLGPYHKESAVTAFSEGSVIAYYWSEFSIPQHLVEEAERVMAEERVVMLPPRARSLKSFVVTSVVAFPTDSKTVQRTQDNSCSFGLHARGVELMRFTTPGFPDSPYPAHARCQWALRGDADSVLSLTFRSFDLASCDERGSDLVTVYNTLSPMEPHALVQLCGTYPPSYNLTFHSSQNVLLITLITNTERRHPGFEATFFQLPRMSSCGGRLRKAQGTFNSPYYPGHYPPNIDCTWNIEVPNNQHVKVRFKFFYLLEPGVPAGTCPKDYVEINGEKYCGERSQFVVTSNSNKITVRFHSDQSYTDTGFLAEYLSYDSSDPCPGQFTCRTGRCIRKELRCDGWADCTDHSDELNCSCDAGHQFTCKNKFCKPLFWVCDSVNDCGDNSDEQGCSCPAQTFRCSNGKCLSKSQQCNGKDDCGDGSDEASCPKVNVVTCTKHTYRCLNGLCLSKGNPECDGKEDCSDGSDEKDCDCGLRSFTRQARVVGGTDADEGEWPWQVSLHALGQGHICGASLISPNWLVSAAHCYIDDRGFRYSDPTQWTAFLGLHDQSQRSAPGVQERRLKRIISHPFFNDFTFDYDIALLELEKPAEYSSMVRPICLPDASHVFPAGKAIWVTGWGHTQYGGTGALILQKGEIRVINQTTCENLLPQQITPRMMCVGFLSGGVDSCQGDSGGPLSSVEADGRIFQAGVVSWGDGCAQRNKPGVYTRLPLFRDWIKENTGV
In short: (§1)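 Recombinant pro-HGF (10 ng) was incubated 1 h with matriptase (1 nM), hepsin (10 nM) or HGFA (5 nM), with or without test compound. Products were immunoblotted with a polyclonal antibody detecting pro-HGF and the alpha and beta chains of active HGF. Active HGF was run as positive control.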

EBC-1 lung cancer cells [4] = assay: Cell viability, pro-HGF-mediated resistance to MET inhibitor JNJ-38877605; type: cell-based; conditions: JNJ-38877605 25 nM, pro-HGF 100 ng/ml, inhibitor 1 μM, 48 h
In short: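 EBC-1 cells pre-incubated 24 h with pro-HGF (100 ng/ml), with or without test compound (1μM), then treated with MET kinase inhibitor JNJ-38877605 (25nM). Viability read by CellTiterGlo after 48 hrs. Means±S.E.M., n=3. One-way ANOVA with Dunnett's multiple comparison test against JNJ plus pro-HGF treated cells.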

HCC827 cells = assay: Pro-HGF-mediated wound healing; type: cell-based; conditions: HCC827, inhibitor 10 μM, 24 h
In short: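 HCC827 monolayers were grown to confluence, serum-starved overnight and scratched. Cells were then pre-incubated 30 min with test compound (10 μM) and stimulated with HGF or pro-HGF for 24 h. Plates were stained with crystal violet and wound closure imaged; data average n=3.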

hepsin = hepsin (Homo sapiens, UniProt P05981); assay: Proteolytic processing of recombinant pro-HGF by hepsin; type: biochemical; conditions: pro-HGF 10 ng, hepsin 10 nM, one hour
Chain of hepsin (P05981 whole entry): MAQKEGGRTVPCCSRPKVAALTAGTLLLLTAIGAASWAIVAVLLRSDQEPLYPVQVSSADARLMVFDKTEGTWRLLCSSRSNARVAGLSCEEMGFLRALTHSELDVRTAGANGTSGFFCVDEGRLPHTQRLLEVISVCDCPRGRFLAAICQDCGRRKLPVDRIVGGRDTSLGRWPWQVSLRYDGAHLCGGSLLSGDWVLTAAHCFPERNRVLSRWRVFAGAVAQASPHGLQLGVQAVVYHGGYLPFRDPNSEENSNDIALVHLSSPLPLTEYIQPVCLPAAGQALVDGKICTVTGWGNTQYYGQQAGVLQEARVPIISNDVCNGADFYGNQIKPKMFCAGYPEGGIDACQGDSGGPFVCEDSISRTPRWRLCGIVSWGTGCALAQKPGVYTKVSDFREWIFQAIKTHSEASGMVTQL
In short: as §1

HGFA = target: T2, HGFA (Homo sapiens, UniProt Q04756); assay: Proteolytic processing of recombinant pro-HGF by HGFA; type: biochemical; conditions: pro-HGF 10 ng, HGFA 5 nM, one hour
T2 sequence (Q04756 373-655): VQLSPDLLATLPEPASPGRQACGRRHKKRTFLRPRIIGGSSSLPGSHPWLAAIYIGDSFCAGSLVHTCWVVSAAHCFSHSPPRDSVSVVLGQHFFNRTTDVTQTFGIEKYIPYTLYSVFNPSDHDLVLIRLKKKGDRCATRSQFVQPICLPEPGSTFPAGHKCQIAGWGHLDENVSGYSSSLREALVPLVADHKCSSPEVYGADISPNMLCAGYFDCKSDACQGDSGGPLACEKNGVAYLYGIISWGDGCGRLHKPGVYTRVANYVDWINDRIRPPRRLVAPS
In short: as §1

[5] = target: T3, recombinant serine protease domain of HGFA (Homo sapiens, UniProt Q04756); assay: Fluorescent kinetic enzyme inhibition assay, HGFA; type: biochemical
T3 sequence (Q04756 408-646 limits assumed): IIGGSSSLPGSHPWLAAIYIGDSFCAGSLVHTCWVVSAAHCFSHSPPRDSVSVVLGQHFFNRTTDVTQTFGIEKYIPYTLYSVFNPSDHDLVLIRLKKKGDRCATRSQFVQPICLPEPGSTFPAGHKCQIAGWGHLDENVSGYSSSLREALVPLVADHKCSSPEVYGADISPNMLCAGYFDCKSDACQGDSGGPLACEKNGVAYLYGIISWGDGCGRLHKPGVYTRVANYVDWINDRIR

[6] = In vitro stability in mouse plasma; type: in vitro ADME
[7] = In vitro stability in human plasma; type: in vitro ADME
thrombin = thrombin (Homo sapiens, UniProt P00734); assay: Chromogenic kinetic enzyme assay, thrombin; type: biochemical
HCC827 lung cancer cells = assay: Cell viability, pro-HGF-mediated resistance to gefitinib; type: cell-based; conditions: gefitinib 20 nM, pro-HGF 100 ng/ml, inhibitor 0.1-1 μM, 72 h
In short: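 HCC827 cells (EGFR exon-19 E746–A750 deletion) were exposed to gefitinib (20 nM), with or without pro-HGF (100 ng/ml), and test compound (0.1–1 μM) as indicated. Viability was read by crystal violet staining after 72 h. Data are means ± S.E.M. of n=3–5, analysed by one-way ANOVA with Dunnett's test against cells given gefitinib plus pro-HGF.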

H596 lung cancer cells = assay: Pro-HGF-mediated growth of H596 cells in vitro; type: cell-based; conditions: pro-HGF 50 ng/ml; JNJ 500 nM, nafamostat […], ZFH7116 10 μM
EBC-1 lung cancer cells [8] = conditions: previous finding; cited from earlier work
[9] = read-out: Thrombin IC50, chromogenic substrate S2238

Compound: CC(=O)N[C@H]1CCCCNC(=O)C[C@@H](C(=O)N[C@@H](CCCNC(=N)N)C(=O)c2nc3ccccc3s2)NC(=O)[C@H](CC(C)C)NC1=O [Compound 15, Ac-cyclo(KLD)-R-ketobenzothiazole]
- Mouse PPB (% free) [1]: 85.3 % free

Compound: CC(=O)N[C@H]1CCCCNC(=O)CC[C@@H](C(=O)N[C@@H](CCCNC(=N)N)C(=O)c2nc3ccccc3s2)NC(=O)[C@H](CC(C)C)NC1=O [Compound 16, Ac-cyclo(KLE)-R-ketobenzothiazole]
- Mouse PPB (% free) [1]: 18.4 % free
- duration of compound exposure (detectable compound) in plasma ([2]; IP 20 mg/kg): ≤ 8 h

Compound: CC(=O)N[C@H]1CCCCNC(=O)CC[C@@H](C(=O)N[C@@H](CCCNC(=N)N)C(=O)c2nc3ccccc3s2)NC(=O)[C@H](CCCNC(=N)N)NC1=O [Compound 17, Ac-cyclo(KRE)-R- ketobenzothiazole]
- Mouse PPB (% free) [1]: 25.9 % free

Compound: CC(=O)N[C@H]1CC(=O)NCCCC[C@@H](C(=O)N[C@@H](CCCNC(=N)N)C(=O)c2nc3ccccc3s2)NC(=O)[C@H](CC(C)C)NC1=O [Compound 18, Ac-cyclo(DLK)-R- ketobenzothiazole]
- tolerated dose [3]: up to 20 mg/kg
- inhibition of pro-HGF activation by matriptase (matriptase): potently inhibited
- pro-survival activity of pro-HGF in JNJ-38877605-treated EBC-1 cells (EBC-1 lung cancer cells [4]): blocked the pro-survival activity of pro-HGF
- pro-HGF-mediated wound closure (HCC827 cells): significantly inhibited
- inhibition of pro-HGF activation by hepsin (hepsin): potently inhibited
- Mouse PPB (% free) [1]: 28.6 % free
- AUC in mice (in words) ([2]; IP 20 mg/kg): high
- duration of compound exposure above IC50s ([2]; IP 20 mg/kg): 24 h
- duration of compound exposure (detectable compound) in plasma ([2]; IP 20 mg/kg): > 24 h
- inhibition of pro-HGF activation by HGFA (HGFA): did not inhibit

Compound: CC(=O)N[C@H]1CCC(=O)NCCCC[C@@H](C(=O)N[C@@H](CCCNC(=N)N)C(=O)c2nc3ccccc3s2)NC(=O)[C@H](CC(C)C)NC1=O [Compound 19, Ac-cyclo(ELK)-R- ketobenzothiazole]
- pIC50 [5]: < 4.70
- half-life [6]: 2.62 h
- Mouse PPB (% free) [1]: 6.0 % free
- half-life [7]: > 4.82 h
- pIC50 (thrombin): < 4.70
- duration of compound exposure (detectable compound) in plasma ([2]; IP 20 mg/kg): ≤ 8 h
- half-life ([2]; mouse, plasma, ip, 20 mg/kg): < 0.5 h

Compound: CC(=O)N[C@H]1CC(=O)NCCCC[C@@H](C(=O)N[C@@H](CCCNC(=N)N)C(=O)c2nc3ccccc3s2)NC(=O)CNC1=O [Compound 22, Ac-cyclo(DGK)-R- ketobenzothiazole]
- pIC50 (thrombin; [9]): < 4.70

Compound: CC(=O)N[C@H]1CC(=O)NCCCC[C@@H](C(=O)N[C@@H](CCCNC(=N)N)C(=O)c2nc3ccccc3s2)NC(=O)[C@H](C)NC1=O [Compound 23, Ac-cyclo(DAK)-R- ketobenzothiazole]
- pIC50 (thrombin; [9]): < 4.70

Compound: CC(=O)N[C@H]1CC(=O)NCCCC[C@@H](C(=O)N[C@@H](CCCNC(=N)N)C(=O)c2nc3ccccc3s2)NC(=O)[C@H](C(C)C)NC1=O [Compound 24, Ac-cyclo(DVK)-R- ketobenzothiazole]
- pIC50 (thrombin; [9]): < 4.70

Compound: CC(=O)N[C@H]1CC(=O)NCCCC[C@@H](C(=O)N[C@@H](CCCNC(=N)N)C(=O)c2nc3ccccc3s2)NC(=O)[C@H](CC(N)=O)NC1=O [Compound 25, Ac-cyclo(DNK)-R- ketobenzothiazole]
- pIC50 (thrombin; [9]): < 4.70

Compound: CC(=O)N[C@H]1CC(=O)NCCCC[C@@H](C(=O)N[C@@H](CCCNC(=N)N)C(=O)c2nc3ccccc3s2)NC(=O)[C@H](CCC(N)=O)NC1=O [Compound 26, Ac-cyclo(DQK)-R- ketobenzothiazole]
- pIC50 (thrombin; [9]): < 4.70

Compound: CC(=O)N[C@H]1CC(=O)NCCCC[C@@H](C(=O)N[C@@H](CCCNC(=N)N)C(=O)c2nc3ccccc3s2)NC(=O)[C@H]([C@@H](C)O)NC1=O [Compound 27, Ac-cyclo(DTK)-R- ketobenzothiazole]
- pIC50 (thrombin; [9]): < 4.70

Compound: CC(=O)N[C@H]1CC(=O)NCCCC[C@@H](C(=O)N[C@@H](CCCNC(=N)N)C(=O)c2nc3ccccc3s2)NC(=O)[C@H](Cc2ccccc2)NC1=O [Compound 29, Ac-cyclo(DFK)-R- ketobenzothiazole]
- AUC in mice (in words) ([2]; IP 20 mg/kg): comparable to 18

Compound: CC(=O)N[C@H]1CC(=O)NCCCC[C@@H](C(=O)N[C@@H](CCCNC(=N)N)C(=O)c2nc3ccccc3s2)NC(=O)[C@H](Cc2ccc(O)cc2)NC1=O [Compound 30, Ac-cyclo(DYK)-R- ketobenzothiazole]
- pIC50 (thrombin; [9]): < 4.70

Compound: CC(=O)N[C@@H](CO)C(=O)N[C@@H](CCCCN)C(=O)N[C@@H](CC(C)C)C(=O)N[C@@H](CCCNC(=N)N)C(=O)c1nc2ccc(C(=O)N[C@H](C(N)=O)C(C)C)cc2s1 [Compound 31] (Ac-SKL[X1]V-NH2)
- inhibition of pro-HGF activation by matriptase (matriptase): potently inhibited
- pro-survival activity of pro-HGF in JNJ-38877605-treated EBC-1 cells (EBC-1 lung cancer cells [4]): blocked the pro-survival activity of pro-HGF
- pro-survival effect of pro-HGF in gefitinib-treated HCC827 cells (HCC827 lung cancer cells): blocked the pro-survival effects of pro-HGF
- pro-HGF-mediated wound closure (HCC827 cells): significantly inhibited
- inhibition of pro-HGF activation by hepsin (hepsin): potently inhibited
- Mouse PPB (% free) [1]: 16.7 % free
- pro-HGF-mediated growth of H596 cells (H596 lung cancer cells): blocked the growth-promoting activity of pro-HGF
- inhibition of pro-HGF activation by HGFA (HGFA): potently inhibited

Compound: Cn1cc(-c2ccc3nnc(C(F)(F)c4ccc5ncccc5c4)n3n2)cn1 [JNJ-38877605]
- pro-HGF-mediated growth of H596 cells (H596 lung cancer cells): inhibited the pro-HGF-mediated growth of H596 cells

Compound: N=C(N)Nc1ccc(C(=O)Oc2ccc3cc(C(=N)N)ccc3c2)cc1 [Nafamostat]
- pro-HGF-mediated growth of H596 cells (H596 lung cancer cells): inhibited the pro-HGF-mediated growth of H596 cells

Compound: CC1CN(CC2CCN(Cc3ccccc3)CC2)C(=O)N(c2cccc(C(=N)N)c2)C1.O=C(O)C(F)(F)F (stereo not shown) [SRI31215]
- HGF-mediated survival of MET-amplified cancer cells upon MET inhibition (EBC-1 lung cancer cells [8]): inhibited
